Calls of active or inactive are those of the source. How the calls were made is not given here.
Biological target: Serine hydrolase RBBP9 (Homo sapiens) (UniProt O75884)
Assay: inhibition of RBBP9 probe labeling – biochemical, gel-based ABPP, FP-rhodamine, powder samples, orthogonal assay, late-stage follow-up (AID 2269)
Conditions: recombinant RBBP9, gel-based ABPP, at 20 µM, hits give high values
How it was run: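 Material: recombinant RBBP9. Signal: SDS-PAGE separation with in-gel fluorescence scanning. Dosing: single concentration. Timing: compound 30 min at 25 °C, probe 45 min. Benchmarks: DMSO vehicle control. Probe or stimulus: fluorophosphonate-rhodamine activity-based probe, 75 nM final.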

Serine hydrolase RBBP9 (Homo sapiens), sequence (O75884 whole entry, looked up): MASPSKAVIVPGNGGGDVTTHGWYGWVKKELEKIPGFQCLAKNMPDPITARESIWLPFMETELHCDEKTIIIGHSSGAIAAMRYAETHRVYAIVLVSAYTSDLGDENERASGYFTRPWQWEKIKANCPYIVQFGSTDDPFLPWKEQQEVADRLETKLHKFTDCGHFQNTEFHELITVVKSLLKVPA

Row | Compound | inhibition
1 | C/C(=N\OC(=O)N1CCCCC1)c1nccs1 | 0% (inactive)
2 | CC(C)=NOC(=O)c1cn(-c2ccccc2)nc1-c1ccc(F)cc1 | 0% (inactive)
3 | CC(=NOC(=O)c1ccc(S(=O)(=O)N2CCOCC2)cc1)c1cc2ccccc2o1 | 15% (inactive)
4 | CC1=CC(=NOC(=O)/C=C/c2ccccc2)C=C(C)C1=O | 78%
5 | C/C(=N\OC(=O)c1ccccc1Cl)c1ccc(Br)cc1 | 0% (inactive)
6 | NC(=O)C(=NOC(=O)c1ccccc1)c1nc(-c2ccc(Cl)cc2)cs1 | 57%
7 | N/C(Cc1ccc(Cl)cc1)=N\OC(=O)C1CCCCC1 | 0% (inactive)
8 | CC(=NOC(=O)c1ccc(-c2ccccc2)cc1)c1cccs1 | 0% (inactive)
9 | CC(=NOC(=O)c1ccc(-c2cc(Cl)ccc2Cl)o1)c1ccccc1 | 0% (inactive)
10 | C/C(=N\OC(=O)c1ccccc1O)c1cccs1 | 0% (inactive)
11 | COc1ccc(C(=O)O/N=C2\C=C(C)C(=O)C=C2C)cc1 | 76%
12 | C/C(=N\OC(=O)c1c(-c2c(F)cccc2Cl)noc1C)c1nccs1 | 14% (inactive)
13 | C/C(=N\OC(=O)C1CCCCC1)c1nccs1 | 91%
14 | COc1ccc(C(=O)ON=C2C(C)=CC(=O)C=C2C)cc1 | 48% (inactive)
15 | NC(=O)C(=NOC(=O)c1ccccc1Cl)c1nc(-c2ccc(Br)cc2)cs1 | 0% (inactive)
16 | C#CCCC(=O)O/N=C(\C)c1nccs1 | 42% (inactive)
17 | NC(=NOC(=O)C1CCCCC1)c1cccc([N+](=O)[O-])c1 | 5% (inactive)
18 | COc1ccc(C(=O)ON=C2C=C(C)C(=O)C(C)=C2)cc1 | 93%
19 | N/C(Cc1cccs1)=N\OC(=O)C12CC3CC(CC(C3)C1)C2 | 6% (inactive)
20 | C/C(=N\OC(=O)/C=C/c1ccccc1)c1nccs1 | 42% (inactive)
21 | COc1ccc(/C(N)=N/OC(=O)C23CC4CC(CC(C4)C2)C3)cc1OC | 28% (inactive)
22 | CC(C)=NOC(=O)c1cn(-c2ccccc2)nc1-c1cccs1 | 0% (inactive)
23 | CC(=O)ON=C(C)c1cc(C(C)(C)C)cc2c1CCC2(C)C | 0% (inactive)
24 | CC(=NOC(=O)c1cn(-c2ccccc2)nc1-c1ccc(Cl)cc1)c1ccccc1 | 10% (inactive)

Continued, values first:

Row | inhibition | Compound
25 | 46% (inactive) | C/C(=N\OC(=O)c1cccc(C(F)(F)F)c1)c1nccs1
26 | 78% | C/C(=N\OC(=O)c1ccc(Cl)cc1)c1nccs1
27 | 63% | C/C(=N\OC(=O)c1cccc(Cl)c1)c1nccs1
28 | 4% (inactive) | C/C(=N\OC(=O)c1ccc(-c2ccccc2)cc1)c1nccs1
29 | 64% | C/C(=N\OC(=O)c1ccccc1F)c1nccs1
30 | 17% (inactive) | CC(=NOC(=O)c1c(-c2ccccc2Cl)noc1C)c1nccs1
31 | 66% | C/C(=N\OC(=O)c1c(F)cccc1F)c1nccs1
32 | 15% (inactive) | C/C(=N\OC(=O)c1ccc([N+](=O)[O-])cc1)c1nccs1
33 | 62% | C/C(=N\OC(=O)c1ccccc1)c1nccs1
34 | 60% | COc1ccc(C(=O)O/N=C(\C)c2nccs2)cc1
35 | 76% | C/C(=N\OC(=O)c1ccc(F)cc1)c1nccs1
36 | 0% (inactive) | CC(=O)O/N=C(\C)c1nccs1
37 | 66% | C/C(=N\OC(=O)c1ccc(I)cc1)c1nccs1
